From PubChem BioAssay
H69AR growth 86K = proliferation blockers of H69AR lung cancer cells, primary screen, cell-based, human, 86K library; viability, % at 10 µM; AID 598, 2007; actives 6% (n = 85,000); H69AR lung tumor viability, ATP luminescence, 72 h; stronger effect = lower value;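 active means viability at or below 40%; inactive means viability above 40%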;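 further: multidrug resistant small cell line overexpressing MRP-1 efflux transporter; 100% = mean luminescence of untreated control wells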
HUVEC inhibit = inhibitors of HUVEC proliferation, primary screen, cell-based, 384-well. actives 1.1% (n = 86,000). AID 648, 2007. CellTiter-Glo luminescence, 72 h; stronger effect = lower value. viability, % at 10 µM (by protocol);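 active means viability at or below 30%; inactive means viability above 30%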;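 further: 100% = median luminescence of DMSO-only cell control wells on each plate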
HCT116 PTEN-null = growth suppression of PTEN-null HCT116, primary screen, cell-based, CellTiter-Glo; AID 827, 2007; actives 1.2% (n = 140,000); viability, % at 10 µM; HCT116 PTEN-null viability, 60 h; stronger effect = lower value;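 active means viability at or below a set limit, 4 SD under the median of all tested compounds, cut at about 3.7% in these data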;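 further: PTEN knockout HCT116 line with beta catenin targeted HCT116 as companion control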
Lung fibro prol = antiproliferative effect on LL 47 fibroblasts – human, LL 47 cells, CellTiter-Glo luminescence, primary screen; LL 47 human lung fibroblast viability, ATP luminescence; stronger effect = lower value; viability, % at 10 µM; actives 1.1% (n = 85,000); AID 719, 2007;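 active means viability at or below 50% in the single dose screen; inactive means viability above 50%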;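 further: compound exposure lasted 72 h before the ATP readout; 100% = median luminescence of untreated cell-only wells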
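Material: Human LL 47 lung fibroblast cells | Input: 1,150 cells/well | Buffer or medium: IMEM plus 15% FBS | Compound dosing: 0.1% DMSO in all compound wells | Times: Overnight cell rest, 72 h compound treatment at 37 °C | Signal: CellTiter-Glo luminescence measuring cellular ATP | Measure: % viability versus median cells-only luminescence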
Candida biofilm = clotrimazole potentiators killing Candida biofilms, primary screen, with clotrimazole, Alamar Blue | AID 834, 2007 | inhibition, % at 6 µM | actives 0.14% (n = 85,000) | C. albicans biofilm + clotrimazole;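 active means inhibition above 20%; inactive means inhibition below 20%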;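 further: preformed 24 hr biofilms exposed to compound for 48 hr; 0% = biofilm without compound and 100% = blank killed by clotrimazole plus chlorhexidine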
HCT116 bCat-KO = primary screen for growth suppressors in beta-catenin knockout HCT116 cells (colon tumor, human). HCT116 beta-catenin knockout viability, CellTiter-Glo, 60 h; stronger effect = lower value. viability, % at 10 µM. actives 1.5% (n = 140,000);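 active means viability at or under a set limit, the compound median less 4 SD, cut at about 6% in these data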;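 further: 0% = Hyamine 1622 control at 20 µM and 100% = untreated cell control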
* = called active by the depositor; . = no result given. This is one part of a sample in which hits are shown more often than they occur.

SMILES	H69AR growth 86K	HUVEC inhibit	HCT116 PTEN-null	Lung fibro prol	Candida biofilm	HCT116 bCat-KO
O=C(CNC(=O)c1ccc(Cl)cc1)NCCCn1ccnc1	85	98	99	93	9	107
COC(=O)/C=C/S(=O)(=O)c1ccc(NC(C)=O)cc1	1.0*	80	86	.	1	97
Cc1sc2ncnc(Sc3nnnn3-c3ccccc3)c2c1C	0.9*	26*	5	10*	4	7
Cc1cccc(C)c1OCC(=O)Nc1cccc(-c2nnc(-c3ccccc3)o2)c1	.	.	43	.	.	63
c1ccc(-c2nnc(-c3ccccn3)nn2)nc1	44	80	.	100	10	.
Cc1ccc(S(=O)(=O)/N=C(\CCl)N2CCOCC2)cc1	1.2*	77	57	59	4	54
CSc1cccc(NC(=O)C2CCCN(S(=O)(=O)c3ccc(F)cc3)C2)c1 (stereo not given)	21*	78	54	100	9	44
CN1C(=O)C(O)(CC(=O)c2ccc3c(c2)OCO3)c2ccccc21 (stereo not given)	89	109	110	96	3	106
CCOC(=O)C1CCN(C(=O)c2cc3c(-c4ccc(OC)c(OC)c4)nn(C)c3s2)CC1	79	79	80	111	7	71
N#Cc1nc(-c2ccco2)oc1NCCCn1ccnc1	90	90	93	101	7	98
CCn1c(SCC(=O)Nc2nc(-c3ccccc3)cs2)nc2c1c(=O)n(C)c(=O)n2C	.	.	58	.	.	62
N#Cc1ccc(N/N=C/c2cn(-c3ccccc3)nc2-c2ccccc2)c([N+](=O)[O-])c1	.	.	1.0*	.	.	1.8*
O=C(CSc1nc2c(c(=O)n1-c1ccc(Br)cc1)SCC2)Nc1nccs1	36*	65	88	86	3	86
CC(=O)N1CCN(C2=Nc3cccc4cccc2c34)CC1	91	106	106	96	4	97
COc1ccc(CCN2C(=O)C3C4C=CC(C4)C3C2=O)cc1OC (stereo not given)	85	99	96	97	-3	87
CN(C1CCCCC1)S(=O)(=O)c1ccc(C(=O)O)cc1	89	100	107	105	25*	106
COc1ccccc1N=c1scc(-c2ccc3c(c2)NC(=O)CO3)n1CC1CCCO1 (stereo not given)	61	78	61	96	5	61
O=C(CSc1nnc(-c2ccc(F)cc2)o1)c1ccc2c(c1)OCCO2	92	97	104	97	-2	90
COC(=O)C1=C(C)NC(C)=C(C(=O)OC)C1c1ccc(OC(=O)c2oc3ccccc3c2C)c(OC)c1	.	.	91	.	.	89
N#CC1=C(N)N(c2ccccc2)C2=C(C(=O)CCC2)C1c1ccsc1 (stereo not given)	27*	94	86	94	3	89
c1ccc(-c2cc(-c3nnc4n3N=C(c3ccc5ccccc5c3)CS4)[nH]n2)cc1	.	.	1.9*	.	.	6
Cc1noc(C)c1CSc1nc2ccccc2c(=O)n1-c1ccccc1	17*	61	14	58	.	17
O=C(Cc1ccc(S(=O)(=O)N2CCCCC2)s1)Nc1ccc(F)c(F)c1	.	.	63	.	.	70
COc1cc(C2C(C#N)=C(C)NC(C)=C2C#N)cc(OC)c1OC	.	.	98	.	.	87
O=S(=O)(Nc1cc2nc3ccccc3nc2n1Cc1ccccc1)c1ccc(Cl)cc1	.	.	76	.	.	86
SMILES	H69AR growth 86K	HUVEC inhibit	HCT116 PTEN-null	Lung fibro prol	Candida biofilm	HCT116 bCat-KO
Cn1c(/C=C/c2ccc([N+](=O)[O-])o2)nc2ccccc2c1=O	-0.5*	16*	1.5*	5.2*	-4	1.8*
COc1ccc2cc(/C(C)=N/NC(=O)c3cc(-c4cccnc4)nc4ccccc34)ccc2c1	.	.	95	.	.	91
C=CCC(Nc1ccccc1)C12C=CC(O1)C(C(=O)OC)=C2C(=O)OC (stereo not given)	1.0*	45	1.9*	3.1*	-2	2.3*
COc1ccc(/C=C/C(=O)NCC(=O)N/N=C/c2cc(Br)ccc2OCc2ccccc2)cc1	7.4*	46	60	78	-4	62
Oc1ccc2ccccc2c1/C=N/Nc1ccccc1	.	.	73	.	.	82
O=C(CSc1c2c(nc3cc(Cl)ccc13)CCCC2)NCc1ccco1	2.2*	76	62	76	5	68
O=c1c2ccccc2nc2c3ccccc3c(NCCN3CCOCC3)nn12	19*	36	2.5*	33*	4	1.9*
CN(C)c1ccc(C(=O)n2nnc3ccccc32)cc1	84	80	104	100	6	95
CCCCN=c1sc(C(=O)OC)cc(=O)n1CCCC	.	.	72	.	.	83
COc1cc(/C=N/n2c(C)nnc2C)cc(OC)c1OC	105	89	96	100	4	102
Cc1ccc(Cl)cc1N1CCN(Cc2nc3c(c(=O)[nH]c(=O)n3C)n2Cc2ccccc2F)CC1	19*	42	.	85	12	.
CCOc1ccc(-n2c(N)c(-c3nc4ccccc4[nH]3)sc2=S)cc1	22*	54	88	74	5	99
CCOC(=O)c1c(C)oc2c1c1c(c3ccccc32)OCN(Cc2cccnc2)C1	12*	76	67	85	6	60
O=[N+]([O-])c1ccc(-c2nc3ccc([N+](=O)[O-])cc3[nH]2)cc1	.	.	5	.	.	15
Cc1cccc2cc(CN(CC3CCCO3)C(=O)NC3CCCCC3)c(=O)[nH]c12 (stereo not given)	74	102	91	95	6	93
CC(CN1CCOCC1)C(=O)c1ccccc1 (stereo not given)	111	95	101	107	2	95
Cc1ccc(S(=O)(=O)NCCC(=O)Nc2ccc(Cl)c(Cl)c2)cc1	.	.	89	.	.	91
Cc1occc1C(=O)NNC1=CC(=O)CC(C)(C)C1	.	.	104	.	.	94
Cc1ccc(NC(=S)NC(NC(=O)c2ccco2)C(Cl)(Cl)Cl)cc1 (stereo not given)	22*	84	58	96	3	62
O=C1c2cccc3cccc(c23)C(=O)N1CCN1CCN(CC(O)COCc2ccc(Cl)cc2)CC1 (stereo not given)	.	.	2.7*	.	.	3.1*
CCCOc1ccc(-c2nnn(CC(=O)Nc3cccc(C(=O)OC)c3)n2)cc1	38*	105	79	76	3	77
CCCCNC(=O)Nc1nnc(-c2ccc(OCC)cc2)o1	45	90	80	97	8	73
COc1ccc(-c2nn(-c3ccccc3)cc2C(=O)n2nnc3ccccc32)cc1	23*	77	83	99	5	74
Cc1ccc(-c2csc3ncnc(N4CCN(C(=O)c5ccccc5)CC4)c23)cc1	22*	59	34	74	3	31
Cc1cc(-c2n[nH]c(=S)o2)c(C)n1-c1ccccc1	38*	90	71	99	5	68
O=C(NC1CCCCC1)c1sc(=S)n2c1[nH]c(=O)c1ccccc12	43	69	80	102	3	90
CNC1=C(N(C(C)=O)c2ccc(Br)cc2)C(=O)c2ccccc2C1=O	.	.	1.4*	.	.	1.3*
